Key:
Format in all cases: functional
Rattus norvegicus [1] = species: Rattus norvegicus; experiment: Activity to induce the elevation of alpha/beta cholesterol ratio in plasma lipids of male Wistar rats; parameters: concentration or dose not given beside the values
Procedure, shortened: (§1)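 Wistar rats on normal diet; groups were vehicle control, an internal-standard diphosphonate, and test compounds. Dosed daily for 4 days; diphosphonates were dissolved in water or suspended in 1% (carboxymethyl)cellulose, 4 mL/kg. On day 5, after overnight fast, rats were killed under ether. EDTA plasma was assayed enzymatically for HDL-C after heparin-CaCl2 precipitation of VLDL/LDL, phospholipids, triglycerides and α/β-cholesterol ratio. Results are given as % of control.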

Rattus norvegicus [2] = species: Rattus norvegicus; experiment: Activity to induce the elevation of HDL(High Density Lipoproteins)-Cholesterol in plasma lipids of male Wistar rats; parameters: concentration or dose not given beside the values; procedure, shortened: as §1
Rattus norvegicus [3] = species: Rattus norvegicus; experiment: Activity to induce the elevation of phospholipids in plasma lipids of male Wistar rats; parameters: concentration or dose not given beside the values; procedure, shortened: as §1
Rattus norvegicus [4] = species: Rattus norvegicus; experiment: Activity to induce the elevation of triglycerides in plasma lipids of male Wistar rats; parameters: concentration or dose not given beside the values; procedure, shortened: as §1
Rattus norvegicus [5] = experiment: Activity to induce the elevation of alpha/beta cholesterol ratio in plasma lipids of male Wistar rats after po administration of 100 mg/kg/day
Procedure, shortened: (§2)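 Rats (Wistar, normal diet) were treated daily for 4 days and fasted overnight, and EDTA plasma was taken on day 5. Total cholesterol was measured enzymatically, and β-lipoprotein cholesterol after heparin-CaCl2 precipitation. The α/β-cholesterol ratio is reported as % change from vehicle-treated controls.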

Rattus norvegicus [6] = experiment: Activity to induce the elevation of triglycerides in plasma lipids of male Wistar rats after po administration of 100 mg/kg/day
Procedure, shortened: (§3)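 Daily dosing of normal-diet Wistar rats ran for 4 days, with sacrifice on day 5 after an overnight fast. Plasma was collected by decapitation into EDTA. Total triglycerides were measured enzymatically and expressed as % change relative to the vehicle control group.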

Rattus norvegicus [7] = experiment: Activity to induce the elevation of phospholipids in plasma lipids of male Wistar rats after po administration of 100 mg/kg/day
Procedure, shortened: (§4)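 Normal-diet Wistar rats were given the test agent once daily for 4 days and killed on day 5 after an overnight fast. Total plasma phospholipids (EDTA plasma) were measured chemically by the molybdate/vanadate reaction or enzymatically (phospholipid B test). Values are % of vehicle controls.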

Rattus norvegicus [8] = experiment: Activity to induce the elevation of HDL(High Density Lipoproteins)-Cholesterol in plasma lipids of male Wistar rats after po administration of 100 mg/kg/day
Procedure, shortened: (§5)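 Wistar rats on a normal diet were dosed daily for 4 days at the dose and route given. On day 5, after an overnight fast, they were killed under ether and blood was taken by decapitation into EDTA. Plasma HDL cholesterol was measured after heparin-CaCl2 precipitation of VLDL/LDL and is expressed as % change versus a vehicle control group.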

Rattus norvegicus [9] = experiment: Activity to induce the elevation of HDL(High Density Lipoproteins)-Cholesterol in plasma lipids of male Wistar rats after the sc administration of 5 mg/kg/day; conditions: route subcutaneous; procedure, shortened: as §5
Rattus norvegicus [10] = experiment: Activity to induce the elevation of triglycerides in plasma lipids of male Wistar rats after the sc administration of 5 mg/kg/day; conditions: route subcutaneous; procedure, shortened: as §3
Rattus norvegicus [11] = experiment: Activity to induce the elevation of phospholipids in plasma lipids of male Wistar rats after the sc administration of 5 mg/kg/day; conditions: route subcutaneous; procedure, shortened: as §4
Rattus norvegicus [12] = experiment: Activity to induce the elevation of alpha/beta cholesterol ratio in plasma lipids of male Wistar rats after the sc administration of 5 mg/kg/day; conditions: route subcutaneous; procedure, shortened: as §2
Rattus norvegicus [13] = species: Rattus norvegicus; experiment: Activity to induce the elevation of HDL(High Density Lipoproteins)-Cholesterol of male Wistar rats; parameters: concentration or dose not given beside the values; procedure, shortened: as §1
Rattus norvegicus [14] = species: Rattus norvegicus; experiment: Activity to induce the elevation of alpha/beta cholesterol ratio of male Wistar rats; parameters: concentration or dose not given beside the values; procedure, shortened: as §1
Rattus norvegicus [15] = experiment: Activity to induce the elevation of alpha/beta cholesterol ratio of male Wistar rats after po administration of 100 mg/kg/day; procedure, shortened: as §2
Rattus norvegicus [16] = experiment: Activity to induce the elevation of phospholipids of male Wistar rats after po administration of 100 mg/kg/day; procedure, shortened: as §4
Rattus norvegicus [17] = experiment: Activity to induce the elevation of triglycerides of male Wistar rats after po administration of 100 mg/kg/day; procedure, shortened: as §3
Rattus norvegicus [18] = species: Rattus norvegicus; experiment: Activity to induce the elevation of phospholipids of male Wistar rats; parameters: concentration or dose not given beside the values; procedure, shortened: as §1
Rattus norvegicus [19] = species: Rattus norvegicus; experiment: Activity to induce the elevation of triglycerides of male Wistar rats; parameters: concentration or dose not given beside the values; procedure, shortened: as §1
Rattus norvegicus [20] = experiment: Activity to induce the elevation of HDL(High Density Lipoproteins)-Cholesterol of male Wistar rats after po administration of 100 mg/kg/day; procedure, shortened: as §5

Row | Compound | Control (Rattus norvegicus [1]) [%] | Control (Rattus norvegicus [2]) [%] | Control (Rattus norvegicus [3]) [%] | Control (Rattus norvegicus [4]) [%] | Control (Rattus norvegicus [5]) [%] | Control (Rattus norvegicus [6]) [%] | Control (Rattus norvegicus [7]) [%] | Control (Rattus norvegicus [8]) [%] | also measured
1 | COP(=O)(OC)C(Cl)(CCCc1ccccc1)P(=O)(OC)OC | -9 | 26 | 24 | -36 | – | – | – | – | –
2 | CCCCCCCCCCCCCCOc1ccc(CC(P(=O)(OC)OC)P(=O)(OC)OC)cc1 | 14 | 20 | 10 | 4 | – | – | – | – | –
3 | CCOC(=O)C(C)(C)Oc1ccc(Cl)cc1 [CLOFIBRATE] | – | – | – | – | -53 | 28 | -22 | -34 | –
4 | C[C@]12CC[C@@H]3c4ccc(O)cc4CC[C@H]3[C@@H]1CC[C@@H]2O [ESTRADIOL] | – | – | – | – | – | – | – | – | Control (Rattus norvegicus [9]): -83%; Control (Rattus norvegicus [10]): -51%; Control (Rattus norvegicus [11]): -77%; Control (Rattus norvegicus [12]): -47%
5 | CC(C)OC(=O)C(C)(C)Oc1ccc(C(=O)c2ccc(Cl)cc2)cc1 [FENOFIBRATE] | – | – | – | – | -80 | 12 | -19 | -45 | –
6 | COP(=O)(OC)OC(c1ccc(Cl)cc1)P(=O)(OC)OC (stereo not drawn) [MIFOBATE] | – | – | – | – | – | – | – | – | HDL-cholesterol change relative to control (%) (Rattus norvegicus [13]): 157%; Percent change in alpha/beta cholesterol ratio versus control (Rattus norvegicus [14]): 180%; Control (Rattus norvegicus [15]): 52%; Control (Rattus norvegicus [16]): 17%; Control (Rattus norvegicus [17]): 0%; Plasma phospholipids, % change versus control (Rattus norvegicus [18]): 26%; Percent change in plasma triglycerides versus control (Rattus norvegicus [19]): 0%; Control (Rattus norvegicus [20]): 26%
